From ChEMBL document CHEMBL3865785, “Dopaminergic isoquinolines with hexahydrocyclopenta[ij]-isoquinolines as D2-like selective ligands” (Eur J Med Chem, 2016)

Assays:
[1] = Displacement of [3H]SCH23390 from D1-like dopaminergic receptor (unknown origin) in striatal membrane measured after 1 hr by liquid scintillation counting method; type: cell membranes, Homo sapiens, Striatum
In short: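 Striatal membranes homogenized in 50 mM Tris-HCl pH 7.4, centrifuged twice at 20000 g. Resuspended in Tris with 5 mM MgSO4, 0.5 mM EDTA, 0.02% ascorbic acid. 100 µg protein incubated 1 h at 25 °C with 0.25 nM (final) [3H]SCH 23390 plus drug. Nonspecific binding defined with 30 μM SK&F 38393. GF/B filtration, scintillation counting. Mean ± SEM, n = 3.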

[2] = Displacement of [3H]raclopride from D2-like dopaminergic receptor (unknown origin) in striatal membrane measured after 1 hr by liquid scintillation counting method; type: cell membranes, Homo sapiens, Striatum
In short: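 Striatal membranes washed by four 20000 g centrifugations. Resuspended in Tris buffer with 120 mM NaCl, 5 mM KCl, 1 mM CaCl2, 1 mM MgCl2, 0.1% ascorbic acid. 200 µg protein incubated 1 h at 25 °C with 0.5 nM (final) [3H]raclopride plus drug. Nonspecific binding defined with 50 µM apomorphine. Filtration, scintillation counting. Mean ± SEM, n = 3.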

Homo sapiens = species on record: Homo sapiens; experiment: Selectivity ratio of Ki for D1-like dopaminergic receptor (unknown origin) in striatal membranes to Ki for D2-like dopaminergic receptor (unknown origin) in striatal membranes; type: cell membranes
[3] = Cytotoxicity against HUVEC assessed as reduction in cell viability at 30 uM measured after 24 hrs by MTT assay relative to control; type: toxicity, cell-based; conditions: human
In short: (§1)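 Neutrophils isolated from healthy-donor buffy coats by Ficoll-Hypaque gradient; HUVEC from collagenase isolation, passage ≤1. Cells at 10^5 per 100 µL supplemented RPMI, incubated 24 h at 37 °C with or without compound (30 μM). MTT added (solution made at 2 mg/mL in PBS), further 3 h at 37 °C; colorimetric readout vs vehicle. Mean ± SEM, n = 3 independent experiments.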

[4] = Induction of apoptosis in human neutrophils assessed as late apoptotic cells at 30 uM measured after 24 hrs by Annexin-V-FITC/propidium iodide staining-based flow cytometric analysis (reference value: 0.06%); type: cell-based; conditions: neutrophil
[5] = Induction of apoptosis in human neutrophils assessed as early apoptotic cells at 30 uM measured after 24 hrs by Annexin-V-FITC/propidium iodide staining-based flow cytometric analysis (reference value: 1.1%); type: cell-based; conditions: neutrophil
[6] = Induction of apoptosis in human neutrophils assessed as necrotic cells at 30 uM measured after 24 hrs by Annexin-V-FITC/propidium iodide staining-based flow cytometric analysis (reference value: 5.33%); type: cell-based; conditions: neutrophil
[7] = Induction of apoptosis in HUVEC at 30 uM measured after 24 hrs by Annexin-V-FITC/propidium iodide staining-based flow cytometric analysis; type: cell-based; conditions: human
[8] = Cytotoxicity against human neutrophils assessed as reduction in cell viability at 30 uM measured after 24 hrs by MTT assay relative to control; type: toxicity, cell-based; conditions: neutrophil; in short: as §1
[9] = Induction of apoptosis in human neutrophils assessed as viable cells at 30 uM measured after 24 hrs by Annexin-V-FITC/propidium iodide staining-based flow cytometric analysis (reference value: 93.52%); type: cell-based, Neutrophil; conditions: read-out: Activity

| SMILES | Ki [1] | pKi [1] | Ki [2] | pKi [2] | Ratio Ki (Homo sapiens) | Activity [3] | Activity [4] | Activity [5] | Activity [6] | Activity [7] | Activity [8] | viability at 24 h, 30 µM [9] |
| --- | --- | --- | --- | --- | --- | --- | --- | --- | --- | --- | --- | --- |
| C/C=C/C1NCCc2cc(O)c(O)cc21 (centres undefined) | 57.7 µM | 4.246 | 0.458 µM | 6.352 | 126 | – | – | – | – | – | – | – |
| CN1CCc2cc(O)c(O)c3c2C1CC3c1ccccc1 (centres undefined) | – | – | – | – | – | Non-Toxic | 3.06% | 0.15% | 5.05% | Non-Toxic | Non-Toxic | 94.7% |
| COc1cc2c(cc1OC)C(/C=C/c1ccccc1)N(C)CC2 (centres undefined) | 6.2 µM | 5.251 | 0.436 µM | 6.376 | 14.2 | – | – | – | – | – | – | – |
| C=CCN1CCc2cc(OC)c(OC)cc2C1/C=C/C (centres undefined) | 37.6 µM | 4.432 | 13.8 µM | 4.86 | 2.72 | – | – | – | – | – | – | – |
| CN1CCc2cc(O)c(O)cc2C1/C=C/c1ccccc1 (centres undefined) | 3.19 µM | 5.498 | 0.057 µM | 7.264 | 55.9 | Non-Toxic | 0.12% | 3.24% | 6.94% | Non-Toxic | Non-Toxic | 89.7% |
| C=CCN1CCc2cc(O)c(O)cc2C1/C=C/c1ccccc1 (centres undefined) | 6.04 µM | 5.267 | 0.041 µM | 7.408 | 147 | Non-Toxic | 0.16% | 0.15% | 6.11% | Non-Toxic | Non-Toxic | 93.6% |
| C/C=C/C1c2cc(O)c(O)cc2CCN1C (centres undefined) | 1.29 µM | 5.897 | 0.072 µM | 7.181 | 17.9 | Non-Toxic | 0.3% | 3.95% | 2.43% | Non-Toxic | Non-Toxic | 93.3% |
| Oc1cc2c3c(c1O)C(c1ccccc1)CC3NCC2 (centres undefined) | – | – | – | – | – | Non-Toxic | 0.05% | 0.08% | 4.53% | Non-Toxic | Non-Toxic | 95.3% |
| C=CCN1CCc2cc(O)c(O)cc2C1/C=C/C (centres undefined) | 1.71 µM | 5.766 | 0.018 µM | 7.749 | 95.2 | Non-Toxic | 0.11% | 0.28% | 0.1% | Non-Toxic | Non-Toxic | 93.5% |
| C/C=C/C1c2cc(OC)c(OC)cc2CCN1C (centres undefined) | 18.3 µM | 4.74 | 14.7 µM | 4.833 | 1.24 | – | – | – | – | – | – | – |
| NCCc1ccc(O)c(O)c1 [DOPAMINE] | 0.55 µM | 6.26 | 0.56 µM | 6.837 | 0.98 | – | – | – | – | – | – | – |
| C=CCN1CCc2cc(O)c(O)c3c2C1CC3c1ccccc1 (centres undefined) | – | – | – | – | – | Non-Toxic | 0.33% | 6.86% | 3.03% | Non-Toxic | Toxic | 89.9% |
| C=CCN1CCc2cc(OC)c(OC)cc2C1/C=C/c1ccccc1 (centres undefined) | 7.68 µM | 5.133 | 1.17 µM | 5.942 | 6.58 | – | – | – | – | – | – | – |
| Oc1cc2c(cc1O)C(/C=C/c1ccccc1)NCC2 (centres undefined) | 9.57 µM | 5.048 | 1.42 µM | 5.869 | 6.73 | – | – | – | – | – | – | – |
| COc1cc2c(cc1OC)C(/C=C/c1ccccc1)NCC2 (centres undefined) | 4.56 µM | 5.36 | 6.18 µM | 5.244 | 0.74 | – | – | – | – | – | – | – |
| C/C=C/C1NCCc2cc(OC)c(OC)cc21 (centres undefined) | 45.6 µM | 4.347 | 8.86 µM | 5.059 | 5.15 | – | – | – | – | – | – | – |
